This is an account of results in ChEMBL document CHEMBL3124827, “Design and synthesis of 2-styryl of 5-Nitroimidazole derivatives and antimicrobial activities as FabH inhibitors” (Eur J Med Chem, 2014).

Structures are written as SMILES. Values after ≈ are worked out from the molar mass of the structure shown.

For one series, the system named is Bacillus subtilis. The experiment in a line: Antibacterial activity against Bacillus subtilis after 12 hrs by MTT assay. The class given is functional, organism-based. The method in brief:
(§1)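 MTT broth-dilution assay; drug-containing medium added to final concentrations of 320, 160, 40, 10, 2.5 and 0.25 µg/mL, each in triplicate. After 12 h, 25 µL of 5 mg/mL MTT in PBS added; after 4 h medium discarded, formazan dissolved in 150 µL DMSO with 10 min shaking, absorbance read at 490 nm; 50% inhibitory concentration reported.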
A general note: Tetrazolium assays rely on reduction of a dye to a coloured formazan, in cell work by metabolically active cells.

In another series the test system is Bacillus thuringiensis. The experiment in a line: Antibacterial activity against Bacillus thuringiensis after 12 hrs by MTT assay. The class given is functional, organism-based. The method in brief:
as §1

Another series concerns Escherichia coli. The experiment in a line: Antibacterial activity against Escherichia coli after 12 hrs by MTT assay. The class given is functional, organism-based. The method in brief:
as §1

For a further series, the system named is Pseudomonas aeruginosa. The experiment in a line: Antibacterial activity against Pseudomonas aeruginosa after 12 hrs by MTT assay. The class given is functional, organism-based. The method in brief:
as §1

A short description of series [1]: Inhibition of Pseudomonas aeruginosa FabH after 25 mins. The method in brief: (§2)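 His-tagged FabH purified by Ni-NTA (IPTG 0.5 mM induction in kanamycin LB), stored at 2 mg/mL. 20 µL reaction: 20 mM Na2HPO4 pH 7.0, 0.5 mM DTT, 0.25 mM MgCl2, 2.5 µM holo-ACP, 1 nM FabH; after 1 min, 25 µM acetyl-CoA, 0.5 mM NADH, 0.5 mM NADPH added for 25 min; 3H incorporation by liquid scintillation; inhibitors from DMSO stock, final DMSO ≤2%; IC50 determined.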

The nature of series [2]: Inhibition of Escherichia coli FabH expressed in Escherichia coli BL21 (DE3) after 25 mins. The method in brief: as §2
Series [3] is described as follows: Cytotoxicity against human macrophages up to 160 ug/ml after 24 hrs by MTT assay. Conditions: macrophage. It is filed as cell-based. The method in brief: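 Cells grown to 90% confluency, switched to serum-free DMEM, exposed to various concentrations for 24 h; viability by MTT, read spectrophotometrically as absorbance difference 570 minus 630 nm.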
The nature of series [4]: Cytotoxicity against human macrophages assessed as change in morphology at 0.25 to 160 ug/ml after 24 hrs using Giemsa staining by phase contrast microscopic analysis. The class given is cell-based. The settings on record: macrophage. The method in brief: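 Confluent cells (100 µL stock suspension) grown to 90% confluency, medium replaced with serum-free DMEM, then exposed 24 h to 0.25 or 160 µg/mL test compound; cell morphology compared with untreated control after Giemsa staining under phase contrast microscopy.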

As usually defined, the IC50 is the concentration that gives 50% inhibition. A low value points to higher potency. Regarding `O=[N+]([O-])c1cnc(/C=C/c2ccccc2)n1CCO`, the IC50 in the series on Bacillus subtilis was 49.3 µg/mL (≈ 190 µM); in the series on Bacillus thuringiensis, 49.5 µg/mL (≈ 191 µM); in the series with Escherichia coli, > 200 µg/mL; with Pseudomonas aeruginosa it was 12.4 µg/mL (≈ 47.8 µM).
The matching figures for `COc1ccc(/C=C/c2ncc([N+](=O)[O-])n2CCO)cc1`: 146 µg/mL (≈ 506 µM), 67.4 µg/mL (≈ 233 µM), 89.1 µg/mL (≈ 308 µM) and 30.2 µg/mL (≈ 104 µM).
For the molecule `O=[N+]([O-])c1cnc(/C=C/c2ccc(Br)cc2)n1CCO`, the IC50 with Bacillus subtilis is 114 µg/mL (≈ 336 µM); in the series with Bacillus thuringiensis, 19.2 µg/mL (≈ 56.8 µM); in the series on Escherichia coli, 119 µg/mL (≈ 353 µM); with Pseudomonas aeruginosa, 32.2 µg/mL (≈ 95.2 µM).
In the case of `O=[N+]([O-])c1cnc(/C=C/c2cccc(F)c2)n1CCO`, the IC50 in the series with Bacillus subtilis was found to be 36.6 µg/mL (≈ 132 µM); in the series on Bacillus thuringiensis it was 55.1 µg/mL (≈ 199 µM); with Escherichia coli, 114 µg/mL (≈ 412 µM); with Pseudomonas aeruginosa it was 16.8 µg/mL (≈ 60.6 µM).
The matching figures for `O=[N+]([O-])c1cnc(/C=C/c2ccc(Cl)cc2)n1CCO`: 32.8 µg/mL (≈ 112 µM), 32.1 µg/mL (≈ 109 µM), > 200 µg/mL and 48.3 µg/mL (≈ 164 µM).
Regarding `O=[N+]([O-])c1cnc(/C=C/c2ccc(F)cc2)n1CCO`, the IC50 in the series with Bacillus subtilis was found to be 8.8 µg/mL (≈ 31.7 µM); in the series with Bacillus thuringiensis it was 12.5 µg/mL (≈ 45.1 µM); in series [1] it was 22.5 µM; with Escherichia coli, 57.2 µg/mL (≈ 206 µM); in the series with Pseudomonas aeruginosa it was 1.7 µg/mL (≈ 6.13 µM); in series [2] it was 16.5 µM.
On to `O=[N+]([O-])c1cnc(/C=C/c2cccc(Cl)c2)n1CCO`, for which the IC50 in the series on Bacillus subtilis stood at 40.7 µg/mL (≈ 139 µM); in the series with Bacillus thuringiensis it was 25.7 µg/mL (≈ 87.5 µM); with Escherichia coli, 119 µg/mL (≈ 406 µM); with Pseudomonas aeruginosa it was 14.7 µg/mL (≈ 50 µM).
As to `COc1cccc(/C=C/c2ncc([N+](=O)[O-])n2CCO)c1`, the IC50 was 26.2 µg/mL (≈ 90.6 µM) in the series with Bacillus subtilis, 12.1 µg/mL (≈ 41.8 µM) with Bacillus thuringiensis, > 200 µg/mL with Escherichia coli and 46.1 µg/mL (≈ 159 µM) in the series on Pseudomonas aeruginosa.
With `O=[N+]([O-])c1ccc(/C=C/c2ncc([N+](=O)[O-])n2CCO)cc1`, the IC50 in the series with Bacillus subtilis is 9 µg/mL (≈ 29.6 µM); with Bacillus thuringiensis, 13.9 µg/mL (≈ 45.7 µM); in series [1] it was 12.4 µM; in the series with Escherichia coli, 36.4 µg/mL (≈ 120 µM); with Pseudomonas aeruginosa, 15.5 µg/mL (≈ 50.9 µM); in series [2], 2.1 µM. Besides, the Activity result in series [3] and in series [4] was “Non-toxic” throughout.
With `COc1ccccc1/C=C/c1ncc([N+](=O)[O-])n1CCO`, the IC50 turned out to be 19.8 µg/mL (≈ 68.4 µM) in the series on Bacillus subtilis, 37.3 µg/mL (≈ 129 µM) with Bacillus thuringiensis, 188 µg/mL (≈ 649 µM) with Escherichia coli and 20.4 µg/mL (≈ 70.5 µM) with Pseudomonas aeruginosa.
For `O=[N+]([O-])c1cnc(/C=C/c2cccc(Br)c2)n1CCO`, in that order: 24.4 µg/mL (≈ 72.2 µM), 23.4 µg/mL (≈ 69.2 µM), 116 µg/mL (≈ 342 µM) and 43.6 µg/mL (≈ 129 µM).
Regarding `CCOC(OCC)c1ccc(/C=C/c2ncc([N+](=O)[O-])n2CCO)cc1`, the IC50 in the series on Bacillus subtilis was 17.9 µg/mL (≈ 49.5 µM); with Bacillus thuringiensis it was 5.9 µg/mL (≈ 16.3 µM); in series [1] it was 15.9 µM; with Escherichia coli it was 59.2 µg/mL (≈ 164 µM); in the series on Pseudomonas aeruginosa, 70.3 µg/mL (≈ 195 µM); in series [2] it was 4.2 µM.
Turning to `O=[N+]([O-])c1cnc(/C=C/c2ccccc2F)n1CCO`, the IC50 in the series with Bacillus subtilis is 61.5 µg/mL (≈ 222 µM); in the series on Bacillus thuringiensis, 29.9 µg/mL (≈ 108 µM); in series [1] it was 19.2 µM; in the series on Escherichia coli, > 200 µg/mL; with Pseudomonas aeruginosa, 6.8 µg/mL (≈ 24.5 µM); in series [2] it was 4.4 µM.
For `O=[N+]([O-])c1cnc(/C=C/c2ccccc2Cl)n1CCO`, the concentration for half-maximal inhibition (IC50) in the series on Bacillus subtilis is 2.9 µg/mL (≈ 9.87 µM); with Bacillus thuringiensis it was 37.8 µg/mL (≈ 129 µM); in series [1], 29.2 µM; with Escherichia coli it was 175 µg/mL (≈ 595 µM); with Pseudomonas aeruginosa, 17.8 µg/mL (≈ 60.6 µM); in series [2], 6.5 µM.
For the molecule `Cc1ccc(/C=C/c2ncc([N+](=O)[O-])n2CCO)cc1`, the IC50 in the series on Bacillus subtilis turned out to be 42.6 µg/mL (≈ 156 µM); in the series on Bacillus thuringiensis, 28.6 µg/mL (≈ 105 µM); with Escherichia coli it was 145 µg/mL (≈ 530 µM); in the series with Pseudomonas aeruginosa, 2.9 µg/mL (≈ 10.6 µM).
As to `O=[N+]([O-])c1cnc(/C=C/c2c(F)cccc2Cl)n1CCO`, the IC50 came out at 19.6 µg/mL (≈ 62.9 µM) in the series on Bacillus subtilis, 25.3 µg/mL (≈ 81.2 µM) in the series with Bacillus thuringiensis, 82.1 µg/mL (≈ 263 µM) in the series on Escherichia coli and 38.1 µg/mL (≈ 122 µM) in the series with Pseudomonas aeruginosa.
For `O=[N+]([O-])c1cnc(/C=C/c2ccc(Cl)cc2Cl)n1CCO`, in that order: 57.1 µg/mL (≈ 174 µM), 36.7 µg/mL (≈ 112 µM), > 200 µg/mL and 39.3 µg/mL (≈ 120 µM).
With `CN(C)c1ccc(/C=C/c2ncc([N+](=O)[O-])n2CCO)cc1`, the IC50 with Bacillus subtilis came to 17.2 µg/mL (≈ 56.9 µM); with Bacillus thuringiensis it was 7.2 µg/mL (≈ 23.8 µM); in series [1], 25.6 µM; in the series with Escherichia coli it was 88 µg/mL (≈ 291 µM); in the series with Pseudomonas aeruginosa, 121 µg/mL (≈ 400 µM); in series [2], 10.2 µM.
On to `O=[N+]([O-])c1cccc(/C=C/c2ncc([N+](=O)[O-])n2CCO)c1`, for which the IC50 was 53.1 µg/mL (≈ 175 µM) in the series with Bacillus subtilis, 7 µg/mL (≈ 23 µM) in the series with Bacillus thuringiensis, > 200 µg/mL in the series on Escherichia coli and 74.6 µg/mL (≈ 245 µM) in the series with Pseudomonas aeruginosa.
The matching figures for `O=[N+]([O-])c1cnc(/C=C/c2ccccc2Br)n1CCO`: 27.9 µg/mL (≈ 82.5 µM), 9.3 µg/mL (≈ 27.5 µM), > 200 µg/mL and 7.6 µg/mL (≈ 22.5 µM).
Turning to `O=[N+]([O-])c1ccccc1/C=C/c1ncc([N+](=O)[O-])n1CCO`, the IC50 with Bacillus subtilis is 11.8 µg/mL (≈ 38.8 µM); in the series on Bacillus thuringiensis, 5.8 µg/mL (≈ 19.1 µM); in the series on Escherichia coli, 157 µg/mL (≈ 517 µM); in the series with Pseudomonas aeruginosa, 12.8 µg/mL (≈ 42.1 µM).
With `O=[N+]([O-])c1cnc(/C=C/c2ccc3ccccc3c2)n1CCO`, the concentration for half-maximal inhibition (IC50) in the series on Bacillus subtilis is 3.6 µg/mL (≈ 11.6 µM); in the series with Bacillus thuringiensis, 11.9 µg/mL (≈ 38.5 µM); in series [1] it was 10.2 µM; in the series with Escherichia coli, > 200 µg/mL; in the series on Pseudomonas aeruginosa it was 19.8 µg/mL (≈ 64 µM); in series [2], 11 µM.
Turning to `O=[N+]([O-])c1cnc(/C=C/c2ccc(OCc3ccccc3)cc2)n1CCO`, the half-maximal inhibitory concentration (IC50) in the series on Bacillus subtilis worked out at 6.3 µg/mL (≈ 17.2 µM); in the series on Bacillus thuringiensis, 9.8 µg/mL (≈ 26.8 µM); in series [1], 7.9 µM; with Escherichia coli it was 34.3 µg/mL (≈ 93.9 µM); in the series on Pseudomonas aeruginosa it was 14.5 µg/mL (≈ 39.7 µM); in series [2], 3.4 µM. Also, the Activity entry in series [3] and in series [4] was “Non-toxic” in each case.
Take `O=[N+]([O-])c1cnc(/C=C/c2cccc3ccccc23)n1CCO`: the IC50 in the series with Bacillus subtilis was determined as 13.6 µg/mL (≈ 44 µM); in the series with Bacillus thuringiensis, 8.6 µg/mL (≈ 27.8 µM); with Escherichia coli, 153 µg/mL (≈ 496 µM); with Pseudomonas aeruginosa it was 13.1 µg/mL (≈ 42.4 µM).
`NC[C@H]1O[C@H](O[C@H]2[C@H](O)[C@@H](O[C@H]3O[C@H](CO)[C@@H](O)[C@H](N)[C@H]3O)[C@H](N)C[C@@H]2N)[C@H](O)[C@@H](O)[C@@H]1O` [KANAMYCIN]: the IC50 in series [1] is 6.7 µM; in series [2], 3.1 µM.
In the case of `CC(C)(S)[C@@H](N)C(=O)O` [PENICILLAMINE], the half-inhibitory concentration (IC50) was 6.3 µg/mL (≈ 42.2 µM) in the series with Bacillus subtilis, 6.3 µg/mL (≈ 42.2 µM) in the series on Bacillus thuringiensis, 42.3 µg/mL (≈ 283 µM) in the series on Escherichia coli and 5.8 µg/mL (≈ 38.9 µM) in the series with Pseudomonas aeruginosa.
